Reference: ChEMBL document CHEMBL4351014, “Bis(het)aryl-1,2,3-triazole quinuclidines as α7 nicotinic acetylcholine receptor ligands: Synthesis, structure affinity relationships, agonism activity, [18F]-radiolabeling and PET study in rats” (Eur J Med Chem, 2019)
Calls of active or inactive are those of the source. The calls are words filed in the database; no cut-off is given here.

Target: Neuronal acetylcholine receptor subunit alpha-7 (Homo sapiens) (UniProt P36544)
Test: Agonist activity at alpha7 nAChR in human SH-SY5Y cells assessed as intracellular calcium release at 7 nM preincubated for 1 min with alpha7 nAchR PAM PNU120596 prior to compound addition by Fluo-3 AM staining-based fluorescence spectral scanning multimode reader analysis
Type: cell-based
Conditions: not given
Summary of the method: (§1)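 SH-SY5Y (ATCC) grown in MEM/F12 1:1 with 10% heat-inactivated FBS, differentiated with 10 μM retinoic acid for 7 days. Cells loaded with 10 μM fluo-3 AM plus 0.02% Pluronic F127 for 1 h at r.t. in the dark, then preincubated 20 min at r.t. in Tyrode's solution with vehicle. PNU-120596 added in the last minute. Fluorescence read at Ex 506/Em 526 nm, normalised to Triton (Fmax) and MnCl2 (Fmin). 5 experiments in duplicate, mean ± SEM.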

Neuronal acetylcholine receptor subunit alpha-7 (Homo sapiens), sequence (P36544 whole entry): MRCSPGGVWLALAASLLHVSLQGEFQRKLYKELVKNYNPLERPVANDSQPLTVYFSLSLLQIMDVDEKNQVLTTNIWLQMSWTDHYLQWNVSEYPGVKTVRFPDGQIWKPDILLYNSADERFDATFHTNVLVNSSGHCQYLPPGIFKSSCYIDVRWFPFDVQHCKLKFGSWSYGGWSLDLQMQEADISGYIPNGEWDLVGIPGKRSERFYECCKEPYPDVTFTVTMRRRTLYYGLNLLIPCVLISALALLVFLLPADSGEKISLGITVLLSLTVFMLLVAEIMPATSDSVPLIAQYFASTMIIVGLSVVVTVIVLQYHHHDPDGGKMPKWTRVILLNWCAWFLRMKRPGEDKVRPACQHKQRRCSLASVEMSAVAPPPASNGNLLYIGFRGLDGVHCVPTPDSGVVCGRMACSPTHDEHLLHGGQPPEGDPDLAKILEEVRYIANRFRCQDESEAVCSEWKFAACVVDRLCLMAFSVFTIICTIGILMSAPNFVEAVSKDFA

Row | SMILES | Activity
1 | OCc1cccc(-c2ccc(-c3cn([C@H]4CN5CCC4CC5)nn3)s2)c1 | inactive

Target: Neuronal acetylcholine receptor subunit alpha-7 (Homo sapiens) (UniProt P36544)
Test: (§2) Agonist activity at alpha7 nAChR in human SH-SY5Y cells assessed as release of intracellular calcium at 3 nM preincubated for 20 mins with alpha7 nAChR antagonist alpha-bungarotoxin and for 1 min with alpha7 nAChR PAM PNU120596 prior to compound addition by Fluo-3 AM staining-based fluorescence spectral scanning multimode reader analysis
Type: cell-based
Conditions: not given
Summary of the method: (§3)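 Differentiated SH-SY5Y cells loaded with fluo-3 AM as above, then preincubated 20 min at r.t. in Tyrode's solution with 100 nM α-bungarotoxin. PNU-120596 added 1 min before test agent or 3 mM choline. Fluorescence read at Ex 506/Em 526 nm, response expressed as % of (Fmax−Fmin) from 0.3% Triton X-100 then 100 mM MnCl2. 5 experiments in duplicate, mean ± SEM.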

Row | SMILES | Activity
2 | c1cc(-c2ccc(-c3cn([C@H]4CN5CCC4CC5)nn3)s2)ccc1CN1CCCCC1 | inactive

Test system: not listed separately
Test: Cytotoxicity against human SH-SY5Y cells assessed as reduction in cell viability at 13 uM incubated for 48 hrs by MTS assay relative to control
Type: cell-based
Conditions: read-out: INH
Summary of the method: (§4)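 Retinoic acid-differentiated SH-SY5Y cells exposed for 48 h to 10, 100 and 1000 × Ki of each agent. MTS added for 3 h, absorbance read at 490 nm. Viability given as % of vehicle-treated cells. 4 independent experiments in triplicate, mean ± SEM.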

Row | SMILES | cytotoxicity at 48 h, 13 µM
3 | Fc1ccc(-c2ccc(-c3cn([C@H]4CN5CCC4CC5)nn3)s2)cn1 | 15%

Test system: SH-SY5Y
Test: Cytotoxicity against human SH-SY5Y cells assessed as cell viability at 50 nM to 5 uM incubated for 48 hrs by MTS assay
Type: cell-based
Conditions: 0.05 µM
Summary of the method: as §4

Row | SMILES | Activity
4 | FCc1ccc(-c2ccc(-c3cn([C@H]4CN5CCC4CC5)nn3)s2)cc1 | Non-Toxic

Target: Neuronal acetylcholine receptor subunit alpha-7 (Homo sapiens) (UniProt P36544)
Test: (§5) Agonist activity at alpha7 nAChR in human SH-SY5Y cells assessed as increase in intracellular calcium release at 130 nM preincubated for 1 min with alpha7 nAchR PAM PNU120596 prior to compound addition by Fluo-3 AM staining-based fluorescence spectral scanning multimode reader analysis
Type: cell-based
Conditions: not given
Summary of the method: as §1

Row | SMILES | Activity
5 | Fc1ccc(-c2ccc(-c3cn([C@H]4CN5CCC4CC5)nn3)s2)cn1 | Active

Target: Neuronal acetylcholine receptor subunit alpha-7 (Homo sapiens) (UniProt P36544)
Test: as §5, with “3” for “130”, “analysis relative to choline” for “analysis”
Type: cell-based
Conditions: not given
Summary of the method: as §1

Row | SMILES | Activity
6 | c1cc(-c2ccc(-c3cn([C@H]4CN5CCC4CC5)nn3)s2)ccc1CN1CCCCC1 | 80%

Target: Neuronal acetylcholine receptor subunit alpha-7 (Rattus norvegicus, UniProt Q05941)
Test: Displacement of [125I]-alpha-bungarotoxin from alpha7 nAChR in Wistar rat brain membrane incubated for 3 hrs by gamma counting analysis
Type: cell membranes
Conditions: not given
Summary of the method: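 Frontal cortex membranes from male Wistar rats (2 rats per experiment), homogenised in pH 7.4 HEPES buffer and spun at 45,000×g. 25 μg protein incubated with 2 nM [125I]α-bungarotoxin and 10^-10 to 10^-6 M competitor in pH 7.4 Tris-HCl with Ca/Mg for 3 h at 22 °C. Nonspecific binding defined with 1 μM α-bungarotoxin. Filtered on PEI-soaked GF/C, gamma counted. IC50 read graphically, converted to Ki.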

Neuronal acetylcholine receptor subunit alpha-7, sequence (Q05941 whole entry): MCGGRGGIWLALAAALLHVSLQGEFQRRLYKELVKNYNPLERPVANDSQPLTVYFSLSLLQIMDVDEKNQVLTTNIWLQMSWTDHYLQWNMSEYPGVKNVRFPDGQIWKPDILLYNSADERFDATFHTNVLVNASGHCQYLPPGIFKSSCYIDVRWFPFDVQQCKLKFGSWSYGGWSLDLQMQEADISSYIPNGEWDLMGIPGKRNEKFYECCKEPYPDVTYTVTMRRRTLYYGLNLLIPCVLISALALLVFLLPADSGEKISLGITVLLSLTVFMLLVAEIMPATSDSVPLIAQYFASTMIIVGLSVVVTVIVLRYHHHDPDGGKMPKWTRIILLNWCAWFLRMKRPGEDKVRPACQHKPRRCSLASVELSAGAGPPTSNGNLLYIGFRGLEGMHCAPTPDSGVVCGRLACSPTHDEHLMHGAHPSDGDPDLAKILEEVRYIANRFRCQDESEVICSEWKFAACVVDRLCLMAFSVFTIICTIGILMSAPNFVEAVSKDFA

Row | SMILES | Ki
7 | NCc1ccc(-c2ccc(-c3cn([C@H]4CN5CCC4CC5)nn3)s2)cc1 | 0.3 nM
8 | FCc1cccc(-c2ccc(-c3cn([C@H]4CN5CCC4CC5)nn3)s2)c1 | 42 nM
9 | OCc1ccc(-c2cccc(-c3cn([C@H]4CN5CCC4CC5)nn3)c2)cc1 | 7 nM
10 | CN1CCN(Cc2cccc(-c3ccc(-c4cn([C@H]5CN6CCC5CC6)nn4)s3)c2)CC1 | 16 nM
11 | OCc1cccc(-c2ccc(-c3cn([C@H]4CN5CCC4CC5)nn3)s2)c1 | 0.7 nM
12 | OCc1ccc(-c2ccc(-c3cn([C@H]4CN5CCC4CC5)nn3)cc2)cc1 | 100 to 175 nM
13 | OCc1ccc(-c2csc(-c3cn([C@H]4CN5CCC4CC5)nn3)c2)cc1 | 1.5 nM
14 | Fc1ccc(-c2csc(-c3cn([C@H]4CN5CCC4CC5)nn3)c2)cn1 | 31 nM
15 | OCCc1ccc(-c2ccc(-c3cn([C@H]4CN5CCC4CC5)nn3)s2)cc1 | 1.5 nM
16 | c1cc(-c2ccc(CN3CCCCC3)cc2)cc(-c2cn([C@H]3CN4CCC3CC4)nn2)c1 | 3 nM
17 | OCCOc1ccc(-c2ccc(-c3cn([C@H]4CN5CCC4CC5)nn3)s2)cc1 | 1.7 nM
18 | CN1CCN(Cc2cccc(-c3cccc(-c4cn([C@H]5CN6CCC5CC6)nn4)c3)c2)CC1 | 39 nM
19 | OCc1ccc(-c2cccc(-c3cn([C@H]4CN5CCC4CC5)nn3)c2)s1 | 0.2 nM
20 | Fc1ccc(-c2ccc(-c3cn([C@H]4CN5CCC4CC5)nn3)s2)cn1 | 13 nM
21 | c1csc(-c2ccc(-c3cn([C@H]4CN5CCC4CC5)nn3)cc2)c1 | 110 to 160 nM
22 | OCc1ccc(-c2ccc(-c3cn([C@H]4CN5CCC4CC5)nn3)s2)cc1F | 12 nM
23 | FCCOc1ccc(-c2ccc(-c3cn([C@H]4CN5CCC4CC5)nn3)s2)cc1 | 340 nM
24 | COC(=O)c1ccc(-c2ccc(-c3cn([C@H]4CN5CCC4CC5)nn3)s2)cc1F | 80 to 90 nM

Row | SMILES | Ki
25 | c1cc(CN2CCCCC2)cc(-c2cccc(-c3cn([C@H]4CN5CCC4CC5)nn3)c2)c1 | 122 nM
26 | c1cc(-c2ccc(CN3CCOCC3)cc2)cc(-c2cn([C@H]3CN4CCC3CC4)nn2)c1 | 12.5 nM
27 | CN1CCN(Cc2ccc(-c3cccc(-c4cn([C@H]5CN6CCC5CC6)nn4)c3)cc2)CC1 | 1.9 nM
28 | OCc1ccc(-c2ccc(-c3cn([C@H]4CN5CCC4CC5)nn3)s2)s1 | 0.8 nM
29 | c1cc(CN2CCCCC2)cc(-c2ccc(-c3cn([C@H]4CN5CCC4CC5)nn3)s2)c1 | 17 nM
30 | FCCc1ccc(-c2ccc(-c3cn([C@H]4CN5CCC4CC5)nn3)s2)cc1 | 157 nM
31 | c1cc2c(cc1-c1ccc(-c3cn([C@H]4CN5CCC4CC5)nn3)s1)OCCO2 | 140 nM
32 | c1cc(CN2CCOCC2)cc(-c2cccc(-c3cn([C@H]4CN5CCC4CC5)nn3)c2)c1 | 49 nM
33 | OCc1ccc(-c2cccc(-c3cn([C@H]4CN5CCC4CC5)nn3)c2)cc1F | 18 nM
34 | OC1CCN(Cc2ccc(-c3ccc(-c4cn([C@H]5CN6CCC5CC6)nn4)s3)cc2)CC1 | 0.3 nM
35 | FCC1CCN(Cc2ccc(-c3ccc(-c4cn([C@H]5CN6CCC5CC6)nn4)s3)cc2)CC1 | 1.4 nM
36 | COCOCCOc1ccc(-c2ccc(-c3cn([C@H]4CN5CCC4CC5)nn3)s2)cc1 | 140 nM
37 | OCc1ccc(-c2ccc(-c3cn([C@H]4CN5CCC4CC5)nn3)cc2)s1 | 120 to 200 nM
38 | FC1CCN(Cc2ccc(-c3ccc(-c4cn([C@H]5CN6CCC5CC6)nn4)s3)cc2)CC1 | 2.8 nM
39 | c1ccc(-c2ccc(-c3cn([C@H]4CN5CCC4CC5)nn3)s2)cc1 | 43 nM
40 | c1cc(CN2CCOCC2)cc(-c2ccc(-c3cn([C@H]4CN5CCC4CC5)nn3)s2)c1 | 16 nM
41 | Fc1ccc(-c2ccc(-c3cn([C@H]4CN5CCC4CC5)nn3)cc2)cn1 | > 1000 nM
42 | c1cc2c(cc1-c1ccc(-c3cn([C@H]4CN5CCC4CC5)nn3)s1)CCO2 | 60 nM

Test system: SH-SY5Y
Test: Cytotoxicity against human SH-SY5Y cells assessed as cell viability at 0.13 to 1.3 uM incubated for 48 hrs by MTS assay
Type: cell-based
Conditions: not given
Summary of the method: as §4

Row | SMILES | Activity
43 | Fc1ccc(-c2ccc(-c3cn([C@H]4CN5CCC4CC5)nn3)s2)cn1 | Non-Toxic

Target: T1, 5-hydroxytryptamine receptor 3A (Homo sapiens, UniProt P46098)
T1 sequence (P46098 whole entry): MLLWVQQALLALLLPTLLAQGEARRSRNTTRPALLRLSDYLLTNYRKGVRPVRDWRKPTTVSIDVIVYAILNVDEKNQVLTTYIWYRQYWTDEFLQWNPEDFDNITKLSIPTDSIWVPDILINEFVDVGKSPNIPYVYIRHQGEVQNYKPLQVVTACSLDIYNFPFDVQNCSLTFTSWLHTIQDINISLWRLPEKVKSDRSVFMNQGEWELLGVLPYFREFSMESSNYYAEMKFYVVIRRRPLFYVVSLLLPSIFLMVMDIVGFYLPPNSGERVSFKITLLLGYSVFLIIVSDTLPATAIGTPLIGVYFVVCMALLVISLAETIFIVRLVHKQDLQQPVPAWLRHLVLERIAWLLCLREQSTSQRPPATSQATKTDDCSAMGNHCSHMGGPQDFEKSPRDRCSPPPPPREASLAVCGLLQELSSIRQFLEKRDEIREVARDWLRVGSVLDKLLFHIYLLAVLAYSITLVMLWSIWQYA
Test: Displacement of [3H]BRL 43694 from human 5HT3R by radioligand displacement assay
Conditions: not given

Row | SMILES | Ki
44 | Fc1ccc(-c2ccc(-c3cn([C@H]4CN5CCC4CC5)nn3)s2)cn1 | 440 nM
45 | FCc1ccc(-c2ccc(-c3cn([C@H]4CN5CCC4CC5)nn3)s2)cc1 | > 1000 nM
46 | c1cc(-c2ccc(-c3cn([C@H]4CN5CCC4CC5)nn3)s2)ccc1CN1CCCCC1 | 560 nM

Target: Neuronal acetylcholine receptor subunit alpha-7 (Homo sapiens) (UniProt P36544)
Test: as §2, with “at 50” for “at 3”
Type: cell-based
Conditions: not given
Summary of the method: as §3

Row | SMILES | Activity
47 | FCc1ccc(-c2ccc(-c3cn([C@H]4CN5CCC4CC5)nn3)s2)cc1 | inactive

Target: Neuronal acetylcholine receptor; alpha4/beta2 (Homo sapiens, UniProt P17787+P43681)
Test: Displacement of [3H]cytisine from human recombinant alpha4beta2 nAChR incubated for 120 mins by radiometric scintillation analysis
Type: protein-complex assay
Conditions: not given

Neuronal acetylcholine receptor; alpha4/beta2, sequence (P17787 whole entry): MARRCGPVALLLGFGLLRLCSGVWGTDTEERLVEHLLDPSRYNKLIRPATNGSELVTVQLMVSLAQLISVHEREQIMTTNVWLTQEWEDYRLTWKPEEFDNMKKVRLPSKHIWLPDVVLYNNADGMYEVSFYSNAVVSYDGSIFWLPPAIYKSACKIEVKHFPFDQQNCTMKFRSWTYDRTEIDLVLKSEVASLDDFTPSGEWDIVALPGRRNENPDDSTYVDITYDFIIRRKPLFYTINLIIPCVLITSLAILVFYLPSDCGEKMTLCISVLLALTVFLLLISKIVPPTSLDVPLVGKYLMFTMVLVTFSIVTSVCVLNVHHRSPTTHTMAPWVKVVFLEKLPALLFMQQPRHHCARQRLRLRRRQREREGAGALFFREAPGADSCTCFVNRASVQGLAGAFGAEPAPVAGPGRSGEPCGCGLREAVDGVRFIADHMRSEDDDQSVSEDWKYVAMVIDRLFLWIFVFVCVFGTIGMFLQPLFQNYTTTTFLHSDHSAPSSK
Neuronal acetylcholine receptor; alpha4/beta2, sequence (P43681 whole entry): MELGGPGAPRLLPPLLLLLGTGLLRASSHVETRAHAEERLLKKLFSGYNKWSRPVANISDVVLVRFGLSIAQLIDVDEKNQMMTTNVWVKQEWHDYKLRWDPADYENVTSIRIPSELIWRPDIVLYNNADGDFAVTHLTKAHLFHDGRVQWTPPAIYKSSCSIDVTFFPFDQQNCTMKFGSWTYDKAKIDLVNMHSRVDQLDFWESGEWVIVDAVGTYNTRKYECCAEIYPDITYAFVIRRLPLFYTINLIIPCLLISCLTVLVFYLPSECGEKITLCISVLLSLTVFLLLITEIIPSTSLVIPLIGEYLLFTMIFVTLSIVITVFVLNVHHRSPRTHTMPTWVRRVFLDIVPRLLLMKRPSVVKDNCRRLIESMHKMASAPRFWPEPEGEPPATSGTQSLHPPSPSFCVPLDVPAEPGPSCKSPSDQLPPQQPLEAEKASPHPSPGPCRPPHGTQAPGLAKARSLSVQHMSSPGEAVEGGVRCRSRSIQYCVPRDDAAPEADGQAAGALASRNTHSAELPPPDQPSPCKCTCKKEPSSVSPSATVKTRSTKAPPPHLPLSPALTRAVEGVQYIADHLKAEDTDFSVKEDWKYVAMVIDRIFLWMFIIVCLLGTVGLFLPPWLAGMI

Row | SMILES | Ki
48 | Fc1ccc(-c2ccc(-c3cn([C@H]4CN5CCC4CC5)nn3)s2)cn1 | > 1000 nM
49 | FCc1ccc(-c2ccc(-c3cn([C@H]4CN5CCC4CC5)nn3)s2)cc1 | > 1000 nM
50 | c1cc(-c2ccc(-c3cn([C@H]4CN5CCC4CC5)nn3)s2)ccc1CN1CCCCC1 | 1000 nM

Test system: SH-SY5Y
Test: Cytotoxicity against human SH-SY5Y cells assessed as cell viability at 0.003 to 3 uM incubated for 48 hrs by MTS assay
Type: cell-based
Conditions: not given
Summary of the method: as §4

Row | SMILES | Activity
51 | c1cc(-c2ccc(-c3cn([C@H]4CN5CCC4CC5)nn3)s2)ccc1CN1CCCCC1 | Non-Toxic

Target: Neuronal acetylcholine receptor subunit alpha-7 (Homo sapiens) (UniProt P36544)
Test: Agonist activity at alpha7 nAChR in human SH-SY5Y cells assessed as increase in intracellular calcium release at 50 nM preincubated for 1 min with alpha7 nAchR PAM PNU120596 prior to compound addition by Fluo-3 AM staining-based fluorescence spectral scanning multimode reader analysis
Type: cell-based
Conditions: not given
Summary of the method: as §1

Row | SMILES | Activity
52 | FCc1ccc(-c2ccc(-c3cn([C@H]4CN5CCC4CC5)nn3)s2)cc1 | Active

Target: Neuronal acetylcholine receptor subunit alpha-7 (Homo sapiens) (UniProt P36544)
Test: as §2, with “at 130” for “at 3”
Type: cell-based
Conditions: not given
Summary of the method: as §3

Row | SMILES | Activity
53 | Fc1ccc(-c2ccc(-c3cn([C@H]4CN5CCC4CC5)nn3)s2)cn1 | inactive
